Assay [1] has as its system Radical scavenging activity. Description: Antioxidant activity assessed as DPPH free radical scavenging activity after 30 mins. Format: functional. In short, it runs like this:
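DPPH dissolved in MeOH; 160 µL of reaction mixture containing test sample combined with 40 µL DPPH solution, kept in the dark 30 min. Absorbance read at 520 nm and percent inhibition calculated. IC50 (µM giving 50% inhibition of DPPH radical) derived from the log-dose inhibition curve. L-ascorbic acid served as positive control.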

Assay [2] concerns HL-60. Description: Cytotoxicity against human HL60 cells after 72 hrs by MTT assay. Conditions: HL-60, 72 h. The class given is functional, cell-based.
Assay [3] relates to A549. Briefly: Cytotoxicity against human A549 cells after 24 hrs by SRB assay. Format: functional, cell-based. The settings on record: A549, 24 h. The essentials:
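SRB method: cells plated at 2 × 10^5 cells/mL, then test solutions in MeOH added and cultured a further 24 h. Cells fixed with 12% trichloroacetic acid, stained with 0.4% SRB, absorbance read at 515 nm. IC50 (concentration inhibiting proliferation 50%) calculated from the linear portion of log dose-response curves; paclitaxel positive control.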

The subject of assay [4] is P388. Briefly: Cytotoxicity against mouse P388 cells after 72 hrs by MTT assay. The class given is functional, cell-based. Conditions: P388, 72 h. The essentials: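 P388 and HL-60 cells seeded at 5 × 10^4 cells/mL and pre-incubated 24 h. Test solutions in MeOH added, then 72 h exposure. MTT (5 mg/mL solution) added for 4 h, formazan dissolved in DMSO, absorbance read at 540 nm. IC50 taken from the linear part of log dose-response curves. Paclitaxel as positive control.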

Assay [5] deals with Bel-7402. Description: Cytotoxicity against human Bel7402 cells after 24 hrs by SRB assay. Format: functional, cell-based. Conditions: Bel-7402, 24 h.
A short description of assay [6]: Cytotoxicity against mouse NS1 cells. The class given is functional.

pIC50: −log10 of the molar value.

Consider `Cc1c(O)c2c(c3c1[C@H](C)[C@@H](C)O3)Oc1cc(O)c(C)c3c1[C@H]2O[C@H](C)[C@H]3C` [PENICITRINOL A], for which the pIC50 in assay [1] was 4.57.
Take `Cc1c(O)c(C)c2c(c1O)C(=O)OC(C)(O)C2` (centres undefined) [SCLEROTININ B]: the negative logarithm of the IC50 (pIC50) in assay [1] was under 3.00.
For the compound `CO[C@@]12O[C@H](C)[C@@H](C)C1=C(C)C(=O)C1=C2Oc2cc(O)c(C)c3c2[C@H]1O[C@H](C)[C@H]3C` [PENICITRINOL B], the negative-log IC50 (pIC50) was under 4.30 in assay [2]; under 4.30 in assay [3]; under 4.30 in assay [4]; under 4.30 in assay [5]; 3.54 in assay [1].
In the case of `Cc1c(O)c(C(=O)O)c(O)c2c1[C@H](C)[C@@H](C)OC2=O` [DIHYDROCITRINONE], in assay [1], the negative-log IC50 (pIC50) is under 3.00.
Compound `Cc1c2c(c3oc4cc(=O)c(C)c5c-4c(c3c1O)O[C@H](C)[C@H]5C)O[C@H](C)[C@H]2C` [DICITRININ A] registered an LD99 in assay [6] of 6.3 µg/mL. In assay [1], the pIC50 was 4.97.
For the compound `CC(=O)O[C@H]1C(=O)[C@@]2(C)[C@H]([C@H](OC(=O)c3ccccc3)[C@]3(O)C[C@H](OC(=O)[C@H](O)[C@@H](NC(=O)c4ccccc4)c4ccccc4)C(C)=C1C3(C)C)[C@]1(OC(C)=O)CO[C@@H]1C[C@@H]2O` [PACLITAXEL], the negative logarithm of the IC50 (pIC50) in assay [3] was 6.03.
Turning to `Cc1c([C@H](C)[C@@H](C)O)cc(O)c(C(=O)O)c1O` [PHENOL A ACID], in assay [1], the pIC50 is 3.10.
Take `CC1=C2C(=CO[C@H](C)[C@H]2C)C(O)=C(C(=O)O)C1=O` [CITRININ]: the pIC50 in assay [1] was 3.80.
Still for that read-out and setting: then `CC1=C([C@H](C)[C@@H](C)OC=O)C(=O)C2=C(C1=O)[C@@H]1O[C@H](C)[C@@H](C)c3c(C)c(O)cc(c31)O2` [CITRININ H1], with 4.23; and `Cc1cc(O)cc(O)c1` [ORCINOL], with 6.10.
Still for that read-out and setting: under `O=C1O[C@H]([C@@H](O)CO)C(O)=C1O` [ASCORBIC ACID] stands 4.64.
Turning to `Cc1c([C@H](C)[C@H](C)O)c(O)c2oc3cc(=O)c(C)c4c-3c(c2c1O)O[C@H](C)[C@H]4C` [PENNICITRINONE C], the pIC50 was under 4.30 in assay [2]; under 4.30 in assay [3]; under 4.30 in assay [4]; under 4.30 in assay [5]; 4.26 in assay [1].
`Cc1c(O)c(C(=O)O)c(O)c2c1[C@H](C)[C@@H](C)OC2` [DIHYDROCITRININ]: the pIC50 in assay [1] is 3.91.
Still for that read-out and setting: then `Cc1c(O)cc(O)cc1[C@H](C)[C@@H](C)O` [PHENOL A], with 4.65; and `Cc1cc(O)c(C)c(O)c1C`, with 5.42.
